13 molecules from ChEMBL document CHEMBL2203249, “Optimization of a small tropomyosin-related kinase B (TrkB) agonist 7,8-dihydroxyflavone active in mouse models of depression” (J Med Chem, 2012) can be followed below.

In general, AUC refers to the area under the concentration-time curve, a measure of exposure. The Vdss is the apparent volume that relates the amount in the body to the concentration in plasma or blood. The low end stands for little distribution into tissue, the high end for wide distribution into tissue. By Vz is commonly meant the apparent volume that relates the amount in the body to the concentration in plasma or blood. Read a high Vz as extensive tissue distribution.

The source made the active and inactive calls. The calls are words filed in the database; no cut-off is given here.

The test system of data set [1] is Mus musculus. Kind of data set: Agonist activity at TrkB receptor in C57BL/J6 mouse brain assessed as Akt phosphorylation at serine 473 in hippocampus at 1 mg/kg, po after 4 hrs by ELISA. The data set is classed as functional, organism-based. Details: dose 1 mg/kg. The essentials: (§1)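 Male C57BL/6 mice, two months old, received a single 1 mg/kg oral dose, with saline controls. Brain was taken at set time points and lysed. Phospho-Akt S473 was measured by sandwich ELISA on 20 μg lysate: overnight capture at 4°C, detection antibody, HRP secondary and TMB, read at 450 minus 650 nm. Two replicate experiments, one-way ANOVA against control.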
A general note: An ELISA detects its analyte on a solid surface through an enzyme-linked reagent.

Data set [2] deals with Mus musculus. Kind of data set: Agonist activity at TrkB receptor in C57BL/J6 mouse brain assessed as TrkB phosphorylation at tyrosine 816 in hippocampus at 1 mg/kg, po after 4 hrs by immunoblotting analysis. The data set is classed as functional, organism-based. Also on record: dose 1 mg/kg. The essentials: (§2)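 Male C57BL/6 mice, two months old, received a single 1 mg/kg oral dose, with saline controls. Brain or hippocampus was collected 4 h later (time-course samples at various times). Homogenates were ultracentrifuged and 40 μg supernatant was immunoblotted for p-TrkB, p-Akt and p-MAPK.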

The target of data set [3] is BDNF/NT-3 growth factors receptor (Rattus norvegicus) (UniProt Q63604). Put plainly: Agonist activity at TrkB receptor in E17 rat embryo primary neurons assessed as TrkB phosphorylation at tyrosine 817 at 500 nM after 15 mins by immunoblotting analysis. The data set is classed as functional. The essentials: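 Primary cortical cultures from E17 rat embryos were exposed to 500 nM for 15 min. Lysates were immunoblotted for p-TrkB and p-Akt (20 μg per lane). Two replicate experiments.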
(Immunoblotting shows a protein as a band on a membrane.)

For data set [4], the system named is HepG2. Kind of data set: Genotoxicity in human HepG2 cells assessed as induction of DNA lesion at 100 uM after 24 hrs by comet assay. The following applies: hepg2, 24 h. The data set is classed as toxicity, cell-based. An outline of the steps:
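HepG2 cells were exposed to 100 μM for 24 h, with etoposide as positive control. Cells were embedded in agarose, lysed 2 h at 4°C at pH 10, unwound 40 min in alkali at pH >13 and electrophoresed at 25 V for 30 min at 4°C. After ethidium bromide staining, comet-tail nuclei were counted in >100 cells per field. Three independent experiments, one-way ANOVA.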

In data set [5] the test system is HepG2. Kind of data set: Genotoxicity in human HepG2 cells assessed as micronuclei formation at 50 uM after 24 hrs by DAPI staining. It is filed as toxicity, cell-based. The following applies: hepg2, 24 h. The essentials:
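HepG2 cells were exposed to 50 μM for 24 h, with benzo(a)pyrene as positive control. Cells were swollen in hypotonic KCl/NaCl for 10 min at 37°C, fixed in methanol/acetic acid 3:1 and stained with DAPI at 2 μg/ml. Three independent experiments, one-way ANOVA.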

Data set [6] deals with HepG2. Put plainly: Cytotoxicity against human HepG2 cells assessed as cell death upto 100 uM after 24 hrs by LDH assay. It is filed as cell-based. The following applies: hepg2, 24 h. An outline of the steps: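 HepG2 cells were exposed to a range of concentrations up to 100 μM for 24 h, and cytotoxicity was measured by LDH release. n=3.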
The test system of data set [7] is Mus musculus. Kind of data set: Agonist activity at TrkA receptor in C57BL/J6 mouse brain assessed as TrkA phosphorylation at tyrosine 794 in cortex at 5 mg/kg, po administered qd for 21 days by immunoblotting analysis. The data set is classed as functional, organism-based. Details: dose 5 mg/kg.
The test system of data set [8] is Mus musculus. Put plainly: Agonist activity at TrkB receptor in C57BL/J6 mouse brain assessed as TrkB phosphorylation at tyrosine 816 in cortex at 5 mg/kg, po administered qd for 21 days by immunoblotting analysis. It is filed as functional, organism-based. Also on record: dose 5 mg/kg.
Data set [9] has as its system Mus musculus. Put plainly: Antidepressant activity in C57BL/J6 mouse assessed as increase in locomotion at 5 mg/kg, po qd for 21 days tested on day 22 by locomotor activity assay. It is filed as functional, organism-based. Details: dose 5 mg/kg. The essentials:
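Male C57BL/6J mice were gavaged with 5 mg/kg/day or saline vehicle for 21 days. On day 22, ambulation (consecutive photobeam breaks) was recorded in automated chambers for 2 h in 30-min intervals. n=6, two-way ANOVA.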

For data set [10], the system named is Mus musculus. Kind of data set: Antidepressant activity in C57BL/J6 mouse assessed as reduction of immobility at 5 mg/kg, po administered qd for 21 days recorded in last 4 mins by forced swim test. The data set is classed as functional, organism-based. Also on record: dose 5 mg/kg. An outline of the steps: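 Male C57BL/6J mice, 2–3 months old, were gavaged daily for 21 days with drug (5 or 2.5 mg/kg) or saline and adapted to the test room for 2 days. With no preswim, each mouse was placed for 6 min in a 16-cm cylinder of 24 °C water, 14 cm deep. Immobility in the last 4 min was scored blind and compared by unpaired t-test (n=6 or 8).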

The subject of data set [11] is Mus musculus. Kind of data set: Agonist activity at TrkB receptor in C57BL/J6 mouse brain assessed as Akt phosphorylation at serine 473 at 1 mg/kg, po after 8 hrs by ELISA relative to control. The data set is classed as functional. An outline of the steps: as §1
For data set [12], the system named is Mus musculus. Put plainly: Agonist activity at TrkB receptor in C57BL/J6 mouse brain assessed as Akt phosphorylation at serine 473 at 1 mg/kg, po by immunoblotting analysis. The data set is classed as functional, organism-based. Also on record: dose 1 mg/kg. An outline of the steps: as §2
For data set [13], the system named is Mus musculus. Put plainly: Agonist activity at TrkB receptor in C57BL/J6 mouse brain assessed as TrkB phosphorylation at tyrosine 706 at 1 mg/kg, po by immunoblotting analysis. Also on record: dose 1 mg/kg. The data set is classed as functional, organism-based. The essentials: as §2
Data set [14] relates to Mus musculus. Kind of data set: Agonist activity at TrkB receptor in C57BL/J6 mouse brain assessed as MAPK phosphorylation in hippocampus at 1 mg/kg, po after 4 hrs by immunoblotting analysis. The data set is classed as functional, organism-based. Also on record: dose 1 mg/kg. The essentials: as §2
For data set [15], the system named is Mus musculus. Put plainly: Agonist activity at TrkB receptor in C57BL/J6 mouse brain assessed as Akt phosphorylation at serine 473 in hippocampus at 1 mg/kg, po after 4 hrs by immunoblotting analysis. Also on record: dose 1 mg/kg. The data set is classed as functional, organism-based. An outline of the steps:
as §2

Data set [16] deals with Mus musculus. Kind of data set: AUC (infinity) in mouse at 1 mg/kg, iv by HPLC analysis. It is filed as ADME, organism-based, Plasma. Also on record: time infinity, dose 1 mg/kg, route intravenous. The following applies: in vivo. An outline of the steps:
(§3)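 Mice of 20–30 g, 6–8 weeks old, dosed i.v. or orally. Blood was drawn at 3, 10, 30, 60, 120, 240, 360 and 480 min into lithium-heparin tubes, spun at 2500 × g for 15 min at 4°C within 1 h and stored at −20°C. Plasma was analysed by HPLC, 3 mice per time point. AUC was calculated by the linear/log trapezoidal method.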

Data set [17] deals with Mus musculus. Put plainly: AUC last in mouse at 1 mg/kg, iv by HPLC analysis. It is filed as ADME, organism-based, Plasma. Also on record: time 0 - last, dose 1 mg/kg, route intravenous. The following applies: in vivo. The essentials: as §3
Data set [18] has as its system Mus musculus. Kind of data set: Volume of distribution at steady state in mouse at 1 mg/kg, iv by HPLC analysis. The following applies: in vivo. The data set is classed as ADME, organism-based. Details: dose 1 mg/kg, route intravenous. An outline of the steps:
(§4)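 Mice (20–30 g, 6–8 weeks old) were dosed i.v. or orally. Blood was drawn into lithium-heparin tubes at 3, 10, 30, 60, 120, 240, 360 and 480 min, with 3 mice per time point. Plasma was separated at 2500 × g for 15 min at 4°C within 1 h and stored at −20°C. Samples were analysed by HPLC, and AUC was calculated by the linear/log trapezoidal method.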

Data set [19] concerns Mus musculus. Put plainly: Volume of distribution in mouse at 1 mg/kg, iv by HPLC analysis. It is filed as ADME, organism-based. Also on record: dose 1 mg/kg, route intravenous. The following applies: in vivo. The essentials: as §4
Data set [20] concerns Mus musculus. Put plainly: Elimination half life in mouse at 1 mg/kg, iv by HPLC analysis. Details: dose 1 mg/kg, route intravenous. The data set is classed as ADME, organism-based. The following applies: in vivo. The essentials:
as §3

Data set [21] deals with Mus musculus. Put plainly: Agonist activity at TrkB receptor in C57BL/J6 mouse brain assessed as Akt phosphorylation at serine 473 at 1 mg/kg, po after 4 hrs by ELISA. Details: dose 1 mg/kg. It is filed as functional, organism-based. The essentials: as §1
In data set [22] the test system is Mus musculus. Put plainly: Agonist activity at TrkB receptor in C57BL/J6 mouse brain assessed as Akt phosphorylation at serine 473 at 1 mg/kg, po after 1 hr by ELISA. It is filed as functional, organism-based. Details: dose 1 mg/kg. An outline of the steps: as §1
Data set [23] has as its system Mus musculus. Kind of data set: Agonist activity at TrkB receptor in C57BL/J6 mouse brain assessed as Akt phosphorylation at serine 473 at 1 mg/kg, po after 8 hrs by ELISA. The data set is classed as functional, organism-based. Also on record: dose 1 mg/kg. The essentials: as §1

Sequence of BDNF/NT-3 growth factors receptor (Rattus norvegicus) (Q63604 whole entry): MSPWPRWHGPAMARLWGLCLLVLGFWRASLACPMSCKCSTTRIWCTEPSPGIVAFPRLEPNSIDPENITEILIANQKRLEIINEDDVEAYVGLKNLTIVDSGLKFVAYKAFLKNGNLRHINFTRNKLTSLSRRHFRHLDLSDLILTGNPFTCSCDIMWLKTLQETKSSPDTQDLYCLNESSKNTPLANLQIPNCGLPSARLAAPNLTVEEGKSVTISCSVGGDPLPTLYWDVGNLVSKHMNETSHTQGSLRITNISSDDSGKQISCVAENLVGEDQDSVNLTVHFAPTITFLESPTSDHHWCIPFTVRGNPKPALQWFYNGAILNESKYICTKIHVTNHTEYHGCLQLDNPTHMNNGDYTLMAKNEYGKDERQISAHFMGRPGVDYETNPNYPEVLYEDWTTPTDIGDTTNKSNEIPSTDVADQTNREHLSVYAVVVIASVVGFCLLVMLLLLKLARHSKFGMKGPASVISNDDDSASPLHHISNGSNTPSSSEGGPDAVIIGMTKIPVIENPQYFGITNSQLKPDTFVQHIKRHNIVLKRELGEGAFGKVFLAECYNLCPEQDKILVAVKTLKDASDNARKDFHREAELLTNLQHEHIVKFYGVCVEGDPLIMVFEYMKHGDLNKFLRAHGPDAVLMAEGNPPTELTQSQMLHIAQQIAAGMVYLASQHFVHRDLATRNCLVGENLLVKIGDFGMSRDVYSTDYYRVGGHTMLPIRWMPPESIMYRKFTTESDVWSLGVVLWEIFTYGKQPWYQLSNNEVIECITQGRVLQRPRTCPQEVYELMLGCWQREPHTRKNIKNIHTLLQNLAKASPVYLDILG

`O=c1cc(-c2ccccc2)oc2c(O)c(O)cc(F)c12`: the result (in the data set on Mus musculus [1]; with Mus musculus [2]; in data set [3]) was Active.

In the case of `O=c1cc(-c2ccc(N3CCCC3)cc2)oc2c1ccc1nc[nH]c12`, the Activity entry with HepG2 [4], in the data set with HepG2 [5] and in the data set on HepG2 [6] was “Non-toxic” each time.

Consider `O=c1cc(-c2ccc(F)cc2)[nH]c2c(O)c(O)ccc12`, for which the result with Mus musculus [1] and in the data set with Mus musculus [2] was Active. In addition, the result in data set [3] was inactive.

On to `O=c1cc(-c2ccc(F)cc2)oc2c(O)c(O)ccc12`, for which the result in data set [3] was inactive.

Consider `CN(C)c1cccc(-c2cc(=O)c3ccc(O)c(O)c3o2)c1`, for which the result (with Mus musculus [1]; in the data set on Mus musculus [2]; in data set [3]) was Active.

As for `O=c1cc(-c2cncnc2)oc2c(O)c(O)ccc12`, the result (in the data set with Mus musculus [1]; in the data set on Mus musculus [2]; in [3]) was Active.

Consider `c1ccc2c(c1)cc1ccc3cccc4ccc2c1c34`, for which the Activity result in the data set on HepG2 [5] is “Toxic”.

On to `O=c1c(F)c(-c2ccccc2)oc2c(O)c(O)ccc12`, for which the result (with Mus musculus [1]; with Mus musculus [2]; in [3]) was Active.

Take `CN(C)c1ccc(-c2cc(=O)c3ccc4nc[nH]c4c3o2)cc1`: the Activity entry in the data set with HepG2 [4] was “Toxic”; with HepG2 [5] it was “Non-toxic”; in the data set with HepG2 [6], “Non-toxic”; in the data set on Mus musculus [11] it was 250%; in the data set on Mus musculus [12] (TDE = time-dependent effect), “tde”; with Mus musculus [13] (TDE = time-dependent effect), “tde”. The result in the data set on Mus musculus [7] was inactive. In addition, the outcome with Mus musculus [8], in the data set with Mus musculus [9], in the data set on Mus musculus [10], in the data set on Mus musculus [1], in the data set on Mus musculus [14] and in the data set with Mus musculus [15] was Active. Moreover, the outcome (with Mus musculus [2]; in data set [3]) was Active.

Take `Br.CN(C)c1ccc(-c2cc(=O)c3ccc(O)c(O)c3o2)cc1`: the result (in the data set with Mus musculus [1]; in the data set on Mus musculus [14]; in the data set on Mus musculus [15]; with Mus musculus [2]; in data set [3]) was Active. Also, the exposure (AUC) in the data set with Mus musculus [16] was 5943 ng·min/mL. Moreover, the AUClast with Mus musculus [17] turned out to be 5930 ng·min/mL. This molecule also gave a distribution volume (Vdss) with Mus musculus [18] of 0.803 L/kg. The Vz in the data set on Mus musculus [19] amounted to 2.117 L/kg. In the data set with Mus musculus [20], the “beta t1/2” value is given as 9 min.

For the molecule `O=c1c(F)c(-c2cccc(O)c2)oc2c(O)c(O)ccc12`, the result in the data set on Mus musculus [7], in the data set with Mus musculus [21], in the data set with Mus musculus [12], with Mus musculus [13] and in the data set with Mus musculus [23] was inactive. For the same molecule, the result (in the data set on Mus musculus [8]; in the data set on Mus musculus [10]; in the data set on Mus musculus [22]; in the data set with Mus musculus [1]; with Mus musculus [2]; in data set [3]) was Active.

In the case of `CN(C)c1ccc(-c2cc(=O)c3c(F)cc(O)c(O)c3o2)cc1`, the outcome (in the data set on Mus musculus [1]; with Mus musculus [2]; in data set [3]) was Active.

As to `O=c1cc(-c2ccccc2)[nH]c2c(O)c(O)ccc12`, the result in the data set with Mus musculus [1] and in the data set on Mus musculus [2] was Active. Moreover, in [3], the result was inactive.
